Two compounds from ChEMBL document CHEMBL4325910, “Design and synthesis of rosiglitazone-ferulic acid-nitric oxide donor trihybrids for improving glucose tolerance” (Eur J Med Chem, 2019) can be followed below.

Calls of active or inactive are those of the source. The calls are words filed in the database; no cut-off is given here. Where only a bound is given, the exact number is not on record here.

In one data set the test system is L02. As to the kind of experiment: Inhibition of cellular glucose output in dexamethasone-induced insulin resistant human L02 cells assessed as insulin-stimulated glucose uptake at 10 uM preincubated for 24 hrs followed by insulin stimulation measured after 24 hrs by glucose oxidase method (reference value: 4.5 +/- 0.7%). The format is functional. Details: scale not given: the % may be the effect or the level left.

Data set [1] has as its system 3T3-L1. Description: Induction of insulin-stimulated 2-NBDG uptake in TNF-alpha-induced insulin resistant mouse 3T3L1 cells at 10 uM preincubated for 48 hrs followed by 2-NBDG addition measured after 30 mins in presence of insulin by fluorescence assay. The format is functional, cell-based. The method, boiled down:
(§1)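 Day-8 differentiated 3T3-L1 adipocytes received TNF-α (4 ng/mL) daily for 4 days. They were pretreated in triplicate for 48 h (C-PTIO 20 μM where indicated), then given 100 μM 2-NBDG at 37 °C for 30 min in the dark, with or without insulin. After KRP washes, fluorescence was read at Ex/Em 485/515 nm. Three experiments, mean ± SD.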

Data set [2] relates to 3T3-L1. As to the kind of experiment: Induction of insulin-stimulated 2-NBDG uptake in TNF-alpha-induced insulin resistant mouse 3T3L1 cells preincubated for 48 hrs followed by 2-NBDG addition measured after 30 mins in presence of insulin by fluorescence assay. Format: functional, cell-based. In outline: as §1
The nature of data set [3]: Toxicity in spontaneous db/db BKS.Cg-Dock7m +/+ Leprdb/J mouse assessed as body weight gain at 27 umol/kg, po administered as daily dose via gavage treated for 18 days measured post last dose (reference value: 5.6 +/- 2.1 g). Format: organism-based. The following applies: in vivo, 432 h.
A further data set has as its system Mus musculus. As to the kind of experiment: Effect on lipid metabolism in spontaneous db/db BKS.Cg-Dock7m +/+ Leprdb/J mouse assessed as decrease in serum triglyceride level at 27 umol/kg, po administered as daily dose via gavage for 18 days. Format: functional, organism-based. In outline:
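db/db mice were gavaged daily for 18 days in 0.5% CMC-Na (n=8 per group), with a vehicle model group. On day 19, blood was collected and serum prepared by centrifugation. Serum triglyceride and HDL were then measured.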

In data set [4] the test system is 3T3-L1. As to the kind of experiment: Induction of adipogenesis in mouse 3T3L1 preadipocytes assessed as increase in intracellular triglyceride level at 10 uM treated every other day up to day 14 by AdipoRed staining based confocal microscopic method. Format: functional, cell-based. In outline:
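3T3-L1 preadipocytes were grown to confluence plus 48 h. Differentiation was induced with 1.0 μM dexamethasone, 0.5 mM IBMX and 1.0 μg/mL insulin for 48 h, then insulin alone. Compound or 0.1% DMSO was added every other day to day 14. Cells were washed in KRP, stained with AdipoRed for 15 min in the dark, imaged confocally and read at Ex/Em 485/572 nm.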

The subject of data set [5] is 3T3-L1. Description: Induction of nitric oxide production in TNF-alpha-induced insulin resistant mouse 3T3L1 cells at 3 to 10 uM after 0.5 to 6 hrs by DAF-FM-2DA dye based fluorescence assay. Format: functional, cell-based. In outline:
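Insulin-resistant 3T3-L1 adipocytes (TNF-α 4 ng/mL, 4 days) were treated for varying times, with or without 20 μM C-PTIO. Vehicle was DMSO 0.1% or NaOH 10 μM. Cells were washed in KRP, loaded with 10 μM DAF-FM-2DA in pH 7.4 PBS at 37 °C for 30 min, and read at Ex/Em 485/515 nm. Three experiments.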

Data set [6] has as its system Platelet. Description: Antiplatelet activity in platelet rich plasma (unknown origin) assessed as inhibition of arachidonic acid-induced platelet aggregation. The format is functional, cell-based.
The test system of data set [7] is Platelet. Description: Antiplatelet activity in platelet rich plasma (unknown origin) assessed as inhibition of ADP-induced platelet aggregation. The format is functional, cell-based.
The target of data set [8] is Voltage-gated inwardly rectifying potassium channel KCNH2 (Homo sapiens, UniProt Q12809). As to the kind of experiment: Inhibition of human ERG expressed in CHO cells by patch clamp assay. Format: cell-based.
Data set [9] concerns the target T1, hERG (KCNH2) (Homo sapiens, UniProt Q12809). As to the kind of experiment: Inhibition of human ERG expressed in CHO cells at 1.25 uM by patch clamp assay relative to control. The following applies: CHO cells that express hERG. The format is cell-based.
Data set [10] deals with T1, hERG (KCNH2). Description: Inhibition of human ERG expressed in CHO cells at 2.5 uM by patch clamp assay relative to control. To be noted: CHO cells that express hERG. The format is cell-based. For orientation: In patch-clamp work, channel activity is measured electrically.
Data set [11] deals with T1, hERG (KCNH2). As to the kind of experiment: Inhibition of human ERG expressed in CHO cells at 5 uM by patch clamp assay relative to control. Format: cell-based. To be noted: CHO cells that express hERG.
Data set [12] concerns the target T1, hERG (KCNH2). As to the kind of experiment: Inhibition of human ERG expressed in CHO cells at 10 uM by patch clamp assay relative to control. The format is cell-based. The following applies: CHO cells that express hERG.
For data set [13], the target named is T1, hERG (KCNH2). Description: Inhibition of human ERG expressed in CHO cells at 20 uM by patch clamp assay relative to control. Format: cell-based. The following applies: CHO cells that express hERG.
Data set [14] has as its target T1, hERG (KCNH2). Description: Inhibition of human ERG expressed in CHO cells at 40 uM by patch clamp assay relative to control. The format is cell-based. To be noted: CHO cells that express hERG.
Data set [15] is described as follows: Toxicity in po dosed ICR mouse administered as single dose via gavage treated on day 1 and measured daily up to 14 days. The format is organism-based. To be noted: in vivo. In outline:
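Mice of both sexes, 7 weeks old, were randomized and given one oral gavage dose on day 1. Dose levels were 500, 1000, 2000, 3000, 4000 or 5000 mg/kg, or 2000, 4000 and 5000 mg/kg, with n = 10 per group. Behaviour, health and mortality were checked daily for 14 days, and total deaths were counted on day 14. LD50 was calculated with 95% confidence limits.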

Data set [16] concerns the target T2, Aquaporin-2 (Homo sapiens, UniProt P41181).
T2 sequence (P41181 whole entry): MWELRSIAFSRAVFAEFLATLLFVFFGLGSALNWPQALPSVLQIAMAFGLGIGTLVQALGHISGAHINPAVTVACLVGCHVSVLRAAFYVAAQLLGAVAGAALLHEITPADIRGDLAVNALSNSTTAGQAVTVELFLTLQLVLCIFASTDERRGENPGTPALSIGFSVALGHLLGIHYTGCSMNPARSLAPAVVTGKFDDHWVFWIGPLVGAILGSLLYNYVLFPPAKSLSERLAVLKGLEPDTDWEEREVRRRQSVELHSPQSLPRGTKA
Description: Induction of membrane translocation of biotinylated human AQP2 expressed in rat IMCD cells at 10 to 50 uM after 30 mins by Western blot analysis. Format: cell-based. The following applies: 0.5 h. In outline:
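Human AQP2-transfected primary rat IMCD cells were treated for 30 min. Surface proteins were biotinylated with sulfo-NHS-LC-biotin (3 mg/mL, 60 min, 4 °C), then cells lysed in 1% NP-40 and pulled down overnight on streptavidin beads. Biotinylated and total AQP2 (30 μg/lane) were blotted with anti-AQP2 and quantified by densitometry as the biotinylated/total ratio. Three experiments, mean ± SD.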

The target in data set [17] is T2, Aquaporin-2. Description: Induction of membrane translocation of biotinylated human AQP2 expressed in rat IMCD cells at 10 to 50 uM after 30 mins by FITC-staining based confocal fluorescence microscopic analysis. Format: cell-based. The following applies: 0.5 h. In outline:
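Primary SD rat IMCD cells, day 5, were transfected with a human AQP2 plasmid (5 h, serum-free) and cultured 48 h. They were treated for 30 min, with 0.1% DMSO as vehicle and forskolin 100 μM as reference. Cells were fixed in paraformaldehyde, permeabilized with Triton X-100 and quenched with H2O2/methanol. They were stained with FITC-anti-AQP2 and imaged by confocal microscopy.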

Data set [18] is described as follows: Drug metabolism in Sprague-Dawley rat plasma after 0.5 hrs by HPLC analysis. Format: ADME, cell-free. The following applies: read-out: Drug metabolism. The method, boiled down: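 100 mM DMSO stock was diluted 1:1000 into SD rat plasma, in triplicate. Incubated with shaking at 37 °C for 0–24 h, then stopped with three volumes of acetonitrile and centrifuged.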

Broadly, the EC50 is the concentration that produces a half-maximal response. Usually IC50 stands for the concentration that gives 50% inhibition. For orientation: inhibition means the change of the read-out against control, counted positive when it falls. By LD50 is commonly meant the dose expected to kill half of the subjects tested.

T1 sequence (Q12809 whole entry): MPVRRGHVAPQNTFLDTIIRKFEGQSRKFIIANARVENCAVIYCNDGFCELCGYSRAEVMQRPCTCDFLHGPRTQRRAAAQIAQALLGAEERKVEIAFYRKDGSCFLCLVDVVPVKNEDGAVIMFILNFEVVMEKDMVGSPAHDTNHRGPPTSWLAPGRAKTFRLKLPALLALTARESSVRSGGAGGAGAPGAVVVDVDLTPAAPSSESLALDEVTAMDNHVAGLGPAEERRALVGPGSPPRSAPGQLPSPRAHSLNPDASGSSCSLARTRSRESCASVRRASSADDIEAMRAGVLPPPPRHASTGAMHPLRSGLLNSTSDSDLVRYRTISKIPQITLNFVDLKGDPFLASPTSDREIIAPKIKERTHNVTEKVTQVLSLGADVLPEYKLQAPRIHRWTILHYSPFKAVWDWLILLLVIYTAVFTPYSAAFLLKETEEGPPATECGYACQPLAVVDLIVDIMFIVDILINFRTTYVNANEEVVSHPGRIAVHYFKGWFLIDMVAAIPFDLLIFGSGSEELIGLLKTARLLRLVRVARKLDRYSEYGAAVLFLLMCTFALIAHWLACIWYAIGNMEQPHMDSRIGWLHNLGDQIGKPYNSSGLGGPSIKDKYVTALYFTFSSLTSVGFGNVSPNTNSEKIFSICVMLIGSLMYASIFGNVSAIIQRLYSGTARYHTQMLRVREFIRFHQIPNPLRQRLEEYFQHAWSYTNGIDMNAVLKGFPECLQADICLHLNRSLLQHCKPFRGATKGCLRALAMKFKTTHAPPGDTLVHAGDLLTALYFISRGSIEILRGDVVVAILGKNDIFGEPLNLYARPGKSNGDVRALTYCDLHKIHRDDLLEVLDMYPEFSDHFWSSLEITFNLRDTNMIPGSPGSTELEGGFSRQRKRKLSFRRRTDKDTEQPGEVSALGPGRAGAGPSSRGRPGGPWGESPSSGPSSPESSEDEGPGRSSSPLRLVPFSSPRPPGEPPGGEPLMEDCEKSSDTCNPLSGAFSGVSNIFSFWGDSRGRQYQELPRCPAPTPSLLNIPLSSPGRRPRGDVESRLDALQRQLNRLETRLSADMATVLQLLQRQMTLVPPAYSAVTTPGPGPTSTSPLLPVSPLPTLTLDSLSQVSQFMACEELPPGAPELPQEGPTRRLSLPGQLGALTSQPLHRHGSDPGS
Sequence of Voltage-gated inwardly rectifying potassium channel KCNH2 (Q12809 whole entry): as above

Turning to `CCN(CC)/[N+]([O-])=N/OCOC(=O)/C=C/c1ccc(OC(=O)OCN2C(=O)SC(Cc3ccc(OCCN(C)c4ccccn4)cc3)C2=O)c(OC)c1` (configuration not stated), the Activity in the data set with L02 is 47.8%; in [3] it was 3.4 g; on Aquaporin-2 [16], “Not Active”; at Aquaporin-2 [17], “Not Active”. The result in the data set with 3T3-L1 [1], with Mus musculus, in the data set with 3T3-L1 [4] and with 3T3-L1 [5] was Active. Besides, the half-maximal effective concentration (EC50) in the data set with 3T3-L1 [2] turned out to be 1.08 µM. Besides, the IC50 is 700 µM in the data set on Platelet [6], 2100 µM in the data set on Platelet [7] and above 40 µM in data set [8]. At hERG (KCNH2) [9], 1.25 µM produced 9.06% inhibition. The inhibition at 2.5 µM against hERG (KCNH2) [10] was found to be 10.8%. The compound also yielded an inhibition at 5 µM against hERG (KCNH2) [11] of 14.5%. Moreover, the inhibition at 10 µM against hERG (KCNH2) [12] stood at 18%. For the same compound, 20 µM produced 26.2% inhibition against hERG (KCNH2) [13]. This compound came in with an inhibition at 40 µM at hERG (KCNH2) [14] of 39.5%. In [15], this compound gave an LD50 at 336 h above 5000 mg/kg. Further, in data set [18], the metabolised at 0.5 h is 23%.

Regarding `CN(CCOc1ccc(CC2SC(=O)NC2=O)cc1)c1ccccn1` (configuration not stated) [ROSIGLITAZONE], the Activity in the data set on L02 was 11.8%; in [3] it was 6.6 g; at Aquaporin-2 [16], “Active”; at Aquaporin-2 [17] it was “Active”. Besides, the result in the data set on 3T3-L1 [1] and in the data set with 3T3-L1 [4] was Active. Also, in the data set with 3T3-L1 [2], the EC50 is 1.72 µM. Besides, the concentration for half-maximal inhibition (IC50) came out at 6400 µM in the data set with Platelet [6], 5700 µM with Platelet [7] and 29.5 µM in [8]. On hERG (KCNH2) [9], testing at 1.25 µM gave an inhibition of 9.38%. For the same compound, the inhibition at 2.5 µM on hERG (KCNH2) [10] was determined as 17.3%. The compound further displayed an inhibition at 5 µM against hERG (KCNH2) [11] of 23.3%. The compound further displayed an inhibition at 10 µM against hERG (KCNH2) [12] of 30.1%. For the same compound, testing at 20 µM against hERG (KCNH2) [13] gave an inhibition of 42.5%. On hERG (KCNH2) [14], the inhibition at 40 µM stood at 57.9%. Also, the LD50 at 336 h in data set [15] was found to be 2580 mg/kg.
